Data: ChEMBL document CHEMBL2010643 (Bioorg Med Chem Lett, 2012)
Calls of active or inactive are those of the source. No cut-off for these calls is given here.

Tests used:
[1] = biological target: Protein kinase C alpha type (Homo sapiens) (UniProt P17252); assay: Inhibition of PKCalpha assessed as residual activity at 1 uM relative to control
[2] = biological target: T1, Leucine-rich repeat serine/threonine-protein kinase 2 (Homo sapiens, UniProt Q5S007); assay: Inhibition of wild-type LRRK2 phosphorylation at Ser910 expressed in HEK293 cells at 0.1 to 0.3 uM after 90 mins by immunoblot analysis; assay type: cell-based
How it was run: (§1)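 HEK293 cells stably expressing wild-type GFP-LRRK2 exposed to DMSO or increasing inhibitor concentrations for 90 min. Lysates immunoblotted for LRRK2 phosphorylated at Ser910 and Ser935 and for total LRRK2.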

[3] = biological target: Serine/threonine-protein kinase 26 (Homo sapiens) (UniProt Q9P289); assay: Inhibition of MST4 assessed as residual activity at 10 uM relative to control
[4] = biological target: Mitogen-activated protein kinase kinase kinase 1 (Homo sapiens) (UniProt Q13233); assay: Inhibition of MEKK1 assessed as residual activity at 1 uM relative to control
[5] = biological target: Serine/threonine-protein kinase pim-2 (Homo sapiens) (UniProt Q9P1W9); assay: Inhibition of PIM2 assessed as residual activity at 1 uM relative to control
[6] = biological target: Serine/threonine-protein kinase TBK1 (Homo sapiens) (UniProt Q9UHD2); assay: Inhibition of TBK1 assessed as residual activity at 1 uM relative to control
Mus musculus [7] = assay: Inhibition of LRRK2 phosphorylation at Ser910 in C57BL/6 mouse kidney at 10 mg/kg, po administered for 8 hrs followed by 2 hrs dosing; assay type: functional, organism-based; set-up: dose 10 mg/kg
How it was run: (§2)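 Mice were dosed by oral gavage at 10 or 50 mg/kg. Brain, spleen and kidney were collected. Endogenous LRRK2 was resolved by SDS–PAGE and blotted with phospho-specific antibodies to Ser910 and Ser935 and with an antibody to total LRRK2.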

[8] = biological target: Mitogen-activated protein kinase 12 (Homo sapiens) (UniProt P53778); assay: Inhibition of p38gamma MAPK assessed as residual activity at 1 uM relative to control
How it was run: (§3)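 Radioactivity-based enzymatic kinase assays run across a 124-kinase profiling panel (Dundee), reporting the remaining kinase activity relative to a control.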

[9] = biological target: Serine/threonine-protein kinase N2 (Homo sapiens) (UniProt Q16513); assay: Inhibition of PRK2 assessed as residual activity at 10 uM relative to control
[10] = biological target: Serine/threonine-protein kinase pim-2 (Homo sapiens) (UniProt Q9P1W9); assay: Inhibition of PIM2 assessed as residual activity at 10 uM relative to control
[11] = biological target: Dual specificity mitogen-activated protein kinase kinase 6 (Homo sapiens) (UniProt P52564); assay: Inhibition of MKK6 assessed as residual activity at 1 uM relative to control
[12] = biological target: Calcium/calmodulin-dependent protein kinase kinase 2 (Homo sapiens) (UniProt Q96RR4); assay: Inhibition of CAMKKb assessed as residual activity at 10 uM relative to control
[13] = biological target: Tyrosine-protein kinase ZAP-70 (Homo sapiens) (UniProt P43403); assay: Inhibition of ZAP70 assessed as residual activity at 10 uM relative to control; how it was run: as §3
[14] = biological target: Mitogen-activated protein kinase 15 (Homo sapiens) (UniProt Q8TD08); assay: Inhibition of ERK8 assessed as residual activity at 10 uM relative to control
[15] = biological target: Dual specificity mitogen-activated protein kinase kinase 6 (Homo sapiens) (UniProt P52564); assay: Inhibition of MKK6 assessed as residual activity at 10 uM relative to control
[16] = biological target: Cyclin-dependent kinase 2/cyclin A (Homo sapiens) (UniProt P24941+P20248+P78396); assay: Inhibition of CDK2-Cyclin A assessed as residual activity at 10 uM relative to control; assay type: protein-complex assay
[17] = biological target: Dual specificity protein kinase TTK (Homo sapiens) (UniProt P33981); assay: Inhibition of TTK assessed as residual activity at 1 uM relative to control; how it was run: as §3
[18] = biological target: T1, Leucine-rich repeat serine/threonine-protein kinase 2; assay: Inhibition of wild-type LRRK2 phosphorylation at Ser935 expressed in HEK293 cells after 90 mins by immunoblot analysis; assay type: cell-based; how it was run: as §1
[19] = biological target: Eukaryotic elongation factor 2 kinase (Homo sapiens) (UniProt O00418); assay: Inhibition of EF2K assessed as residual activity at 1 uM relative to control
How it was run: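 Standard radioactivity-based enzymatic assays were run across a 124-kinase panel (Dundee profiling), with compound at 1 µM. Kinase activity was expressed relative to control.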

[20] = biological target: Mitogen-activated protein kinase 14 (Homo sapiens) (UniProt Q16539); assay: Inhibition of p38alpha MAPK assessed as residual activity at 1 uM relative to control; how it was run: as §3
[21] = biological target: Ribosomal protein S6 kinase beta-1 (Homo sapiens) (UniProt P23443); assay: Inhibition of S6K1 assessed as residual activity at 10 uM relative to control
[22] = biological target: Proto-oncogene tyrosine-protein kinase Src (Homo sapiens) (UniProt P12931); assay: Inhibition of Src assessed as residual activity at 1 uM relative to control
[23] = biological target: T1, Leucine-rich repeat serine/threonine-protein kinase 2; assay: Inhibition of wild-type LRRK2 phosphorylation at Ser935 expressed in HEK293 cells at 0.1 to 0.3 uM after 90 mins by immunoblot analysis; assay type: cell-based; how it was run: as §1
[24] = biological target: Dual specificity mitogen-activated protein kinase kinase 1 (Homo sapiens) (UniProt Q02750); assay: Inhibition of MKK1 assessed as residual activity at 1 uM relative to control
[25] = Inhibition of CK2 assessed as residual activity at 1 uM relative to control
Plasma = assay: AUClast in Swiss albino mouse plasma at 10 mg/kg, po; assay type: ADME, organism-based; set-up: time 0 - last, dose 10 mg/kg, route oral; settings: in vivo
How it was run: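 Male Swiss Albino mice were given a single dose, either intravenous at 1 mg/kg or oral at 10 mg/kg. AUClast was measured in plasma and in brain. Half-life, plasma clearance, volume of distribution and oral bioavailability were derived from the plasma data.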

[26] = biological target: Serine/threonine-protein kinase 16 (Homo sapiens) (UniProt O75716); assay: Inhibition of MPSK1 assessed as residual activity at 10 uM relative to control
[27] = biological target: Mitogen-activated protein kinase 13 (Homo sapiens) (UniProt O15264); assay: Inhibition of p38delta MAPK assessed as residual activity at 10 uM relative to control; how it was run: as §3
[28] = biological target: Tyrosine-protein kinase CSK (Homo sapiens) (UniProt P41240); assay: Inhibition of CSK assessed as residual activity at 10 uM relative to control
[29] = biological target: Mitogen-activated protein kinase 13 (Homo sapiens) (UniProt O15264); assay: Inhibition of p38delta MAPK assessed as residual activity at 1 uM relative to control; how it was run: as §3
[30] = biological target: Serine/threonine-protein kinase pim-3 (Homo sapiens) (UniProt Q86V86); assay: Inhibition of PIM3 assessed as residual activity at 10 uM relative to control
[31] = biological target: Serine/threonine-protein kinase TBK1 (Homo sapiens) (UniProt Q9UHD2); assay: Inhibition of TBK1 assessed as residual activity at 10 uM relative to control
Mus musculus [32] = assay: Inhibition of LRRK2 phosphorylation at Ser935 in C57BL/6 mouse kidney at 50 mg/kg, po administered for 8 hrs followed by 2 hrs dosing; assay type: functional, organism-based; set-up: dose 50 mg/kg; how it was run: as §2
[33] = biological target: Protein-tyrosine kinase 6 (Homo sapiens) (UniProt Q13882); assay: Inhibition of BRK assessed as residual activity at 1 uM relative to control

T1 sequence (Q5S007 whole entry): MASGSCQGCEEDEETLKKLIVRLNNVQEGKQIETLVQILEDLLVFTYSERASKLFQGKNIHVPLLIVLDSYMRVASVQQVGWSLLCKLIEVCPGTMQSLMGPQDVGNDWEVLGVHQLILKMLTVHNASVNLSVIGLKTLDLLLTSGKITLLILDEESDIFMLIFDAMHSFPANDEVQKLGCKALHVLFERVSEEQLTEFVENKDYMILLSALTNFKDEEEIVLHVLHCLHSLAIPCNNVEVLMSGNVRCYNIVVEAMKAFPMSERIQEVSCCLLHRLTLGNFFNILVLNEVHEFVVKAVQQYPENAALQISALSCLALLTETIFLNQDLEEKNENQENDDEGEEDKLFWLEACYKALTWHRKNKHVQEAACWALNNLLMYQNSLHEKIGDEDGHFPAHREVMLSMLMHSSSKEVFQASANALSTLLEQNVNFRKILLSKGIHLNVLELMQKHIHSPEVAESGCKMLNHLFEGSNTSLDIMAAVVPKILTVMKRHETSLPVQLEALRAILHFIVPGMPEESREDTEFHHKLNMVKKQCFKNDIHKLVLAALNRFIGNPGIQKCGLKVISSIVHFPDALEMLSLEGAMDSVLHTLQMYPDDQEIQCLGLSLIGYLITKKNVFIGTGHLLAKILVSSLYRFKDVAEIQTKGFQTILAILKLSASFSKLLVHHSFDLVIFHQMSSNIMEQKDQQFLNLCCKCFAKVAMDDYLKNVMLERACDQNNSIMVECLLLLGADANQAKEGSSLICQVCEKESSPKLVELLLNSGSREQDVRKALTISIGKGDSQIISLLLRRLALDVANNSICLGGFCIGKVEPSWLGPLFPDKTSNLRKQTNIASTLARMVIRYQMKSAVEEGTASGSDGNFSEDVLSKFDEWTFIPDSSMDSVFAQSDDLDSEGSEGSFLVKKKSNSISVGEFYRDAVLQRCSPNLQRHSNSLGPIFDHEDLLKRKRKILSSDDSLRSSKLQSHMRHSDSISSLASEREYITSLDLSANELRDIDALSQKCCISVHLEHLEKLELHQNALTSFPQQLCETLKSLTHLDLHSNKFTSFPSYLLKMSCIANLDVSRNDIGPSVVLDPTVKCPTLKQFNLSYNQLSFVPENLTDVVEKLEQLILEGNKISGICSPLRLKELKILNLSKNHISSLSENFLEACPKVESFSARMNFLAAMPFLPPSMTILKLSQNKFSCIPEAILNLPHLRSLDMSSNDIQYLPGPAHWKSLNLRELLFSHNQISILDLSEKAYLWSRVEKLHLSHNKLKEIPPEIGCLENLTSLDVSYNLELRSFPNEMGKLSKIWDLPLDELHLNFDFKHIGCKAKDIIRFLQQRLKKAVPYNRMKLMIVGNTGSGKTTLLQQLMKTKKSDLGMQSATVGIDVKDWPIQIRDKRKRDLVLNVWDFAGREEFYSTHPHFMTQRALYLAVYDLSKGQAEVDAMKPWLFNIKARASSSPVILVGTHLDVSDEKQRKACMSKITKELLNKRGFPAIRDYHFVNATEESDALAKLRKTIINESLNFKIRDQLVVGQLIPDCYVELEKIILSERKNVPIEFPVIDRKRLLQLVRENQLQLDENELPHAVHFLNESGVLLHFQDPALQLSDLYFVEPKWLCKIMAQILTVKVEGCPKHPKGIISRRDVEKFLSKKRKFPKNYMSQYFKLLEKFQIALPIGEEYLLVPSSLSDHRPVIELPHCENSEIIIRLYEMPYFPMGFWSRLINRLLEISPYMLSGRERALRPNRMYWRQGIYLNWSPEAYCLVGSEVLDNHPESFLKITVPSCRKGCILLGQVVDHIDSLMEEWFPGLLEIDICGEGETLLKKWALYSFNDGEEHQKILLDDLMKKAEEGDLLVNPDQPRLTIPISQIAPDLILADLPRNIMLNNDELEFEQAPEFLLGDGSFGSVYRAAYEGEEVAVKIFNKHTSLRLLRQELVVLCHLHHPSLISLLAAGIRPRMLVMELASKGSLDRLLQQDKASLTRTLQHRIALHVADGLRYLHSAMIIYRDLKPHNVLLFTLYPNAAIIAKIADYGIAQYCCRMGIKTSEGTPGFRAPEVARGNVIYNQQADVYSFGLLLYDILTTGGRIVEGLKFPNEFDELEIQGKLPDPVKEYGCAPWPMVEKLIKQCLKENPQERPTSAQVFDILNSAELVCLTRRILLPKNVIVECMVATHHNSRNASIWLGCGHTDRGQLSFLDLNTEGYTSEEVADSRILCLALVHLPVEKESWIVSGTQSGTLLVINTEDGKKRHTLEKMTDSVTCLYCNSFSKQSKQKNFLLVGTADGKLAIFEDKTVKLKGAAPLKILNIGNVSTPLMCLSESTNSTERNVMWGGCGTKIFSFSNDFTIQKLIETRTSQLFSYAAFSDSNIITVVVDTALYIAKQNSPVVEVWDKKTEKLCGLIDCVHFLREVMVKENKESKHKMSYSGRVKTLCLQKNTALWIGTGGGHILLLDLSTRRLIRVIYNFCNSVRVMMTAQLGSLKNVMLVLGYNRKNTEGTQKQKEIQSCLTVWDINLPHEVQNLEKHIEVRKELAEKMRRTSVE
Serine/threonine-protein kinase TBK1 (Homo sapiens), sequence (Q9UHD2 whole entry): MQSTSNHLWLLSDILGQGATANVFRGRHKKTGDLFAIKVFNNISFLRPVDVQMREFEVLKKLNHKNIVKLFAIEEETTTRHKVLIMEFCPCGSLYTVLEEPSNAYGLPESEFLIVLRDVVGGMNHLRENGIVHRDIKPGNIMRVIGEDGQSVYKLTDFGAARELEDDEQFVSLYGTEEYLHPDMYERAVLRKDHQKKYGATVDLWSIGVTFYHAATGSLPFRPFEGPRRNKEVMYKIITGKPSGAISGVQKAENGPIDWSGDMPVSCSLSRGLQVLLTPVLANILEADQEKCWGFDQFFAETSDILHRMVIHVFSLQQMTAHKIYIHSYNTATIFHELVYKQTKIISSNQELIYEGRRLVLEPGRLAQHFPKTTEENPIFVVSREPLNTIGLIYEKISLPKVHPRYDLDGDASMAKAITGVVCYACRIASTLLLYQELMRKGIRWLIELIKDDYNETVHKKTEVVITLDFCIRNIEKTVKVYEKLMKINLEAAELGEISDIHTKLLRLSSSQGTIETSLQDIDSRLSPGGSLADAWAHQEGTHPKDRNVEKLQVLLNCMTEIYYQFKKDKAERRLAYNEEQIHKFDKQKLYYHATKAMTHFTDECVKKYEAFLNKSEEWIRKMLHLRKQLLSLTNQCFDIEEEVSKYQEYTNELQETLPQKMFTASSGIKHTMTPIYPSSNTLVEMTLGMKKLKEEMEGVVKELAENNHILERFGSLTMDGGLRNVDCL
Dual specificity mitogen-activated protein kinase kinase 6 (Homo sapiens), sequence (P52564 whole entry): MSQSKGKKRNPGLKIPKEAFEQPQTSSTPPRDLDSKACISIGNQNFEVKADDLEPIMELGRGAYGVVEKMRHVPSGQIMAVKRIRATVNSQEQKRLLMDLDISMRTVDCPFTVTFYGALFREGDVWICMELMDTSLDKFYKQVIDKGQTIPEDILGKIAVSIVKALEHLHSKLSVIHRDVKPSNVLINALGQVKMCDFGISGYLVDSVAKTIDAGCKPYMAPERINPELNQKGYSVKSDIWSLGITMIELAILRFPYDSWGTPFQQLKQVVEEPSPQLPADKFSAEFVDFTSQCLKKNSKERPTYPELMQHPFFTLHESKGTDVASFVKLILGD
Serine/threonine-protein kinase pim-2 (Homo sapiens), sequence (Q9P1W9 whole entry, looked up): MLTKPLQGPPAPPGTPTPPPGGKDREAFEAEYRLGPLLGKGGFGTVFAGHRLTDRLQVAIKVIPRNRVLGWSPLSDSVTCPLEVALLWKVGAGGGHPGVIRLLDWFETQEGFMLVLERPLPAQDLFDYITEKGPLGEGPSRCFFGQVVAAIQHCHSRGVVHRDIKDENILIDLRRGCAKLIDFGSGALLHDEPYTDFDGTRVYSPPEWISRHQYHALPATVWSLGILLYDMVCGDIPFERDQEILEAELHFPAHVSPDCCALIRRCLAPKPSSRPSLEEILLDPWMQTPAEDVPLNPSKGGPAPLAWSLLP
Mitogen-activated protein kinase 13 (Homo sapiens), sequence (O15264 whole entry): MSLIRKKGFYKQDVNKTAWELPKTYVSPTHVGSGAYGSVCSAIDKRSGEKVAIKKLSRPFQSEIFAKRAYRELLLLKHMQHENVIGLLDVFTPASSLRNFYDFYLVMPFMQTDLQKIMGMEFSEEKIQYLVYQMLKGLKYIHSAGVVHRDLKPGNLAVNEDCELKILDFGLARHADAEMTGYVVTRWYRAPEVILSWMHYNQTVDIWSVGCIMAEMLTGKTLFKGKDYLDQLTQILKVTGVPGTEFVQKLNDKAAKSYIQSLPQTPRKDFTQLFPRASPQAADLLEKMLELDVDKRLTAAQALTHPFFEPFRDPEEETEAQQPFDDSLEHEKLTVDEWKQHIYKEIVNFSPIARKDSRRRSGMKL
Ribosomal protein S6 kinase beta-1 (Homo sapiens), sequence (P23443 whole entry, looked up): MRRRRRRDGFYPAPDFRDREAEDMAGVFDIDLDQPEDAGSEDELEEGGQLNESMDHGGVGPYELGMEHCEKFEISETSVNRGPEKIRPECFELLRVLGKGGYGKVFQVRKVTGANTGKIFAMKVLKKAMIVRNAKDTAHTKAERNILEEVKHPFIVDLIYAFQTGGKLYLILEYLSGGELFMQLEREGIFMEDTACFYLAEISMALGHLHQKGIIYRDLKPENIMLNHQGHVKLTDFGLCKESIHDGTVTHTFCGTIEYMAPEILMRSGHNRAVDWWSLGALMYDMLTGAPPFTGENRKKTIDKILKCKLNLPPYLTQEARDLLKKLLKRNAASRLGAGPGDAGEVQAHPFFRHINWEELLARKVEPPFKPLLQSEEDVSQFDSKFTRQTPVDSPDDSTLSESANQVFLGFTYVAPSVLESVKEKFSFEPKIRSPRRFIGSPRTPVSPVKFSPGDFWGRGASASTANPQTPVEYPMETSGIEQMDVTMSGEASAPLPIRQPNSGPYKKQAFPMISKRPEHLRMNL

Activity [1]: 109%
inhibition [2]: Active
Activity [3]: 55%
Activity [4]: 109%
Activity [5]: 91%
Activity [6]: 93%
Activity [8]: 102%
Activity [9]: 18%
Activity [10]: 107%
Activity [11]: 90%
Activity [12]: 5%
Activity [13]: 129%
Activity [15]: 75%
Activity [16]: 38%
Activity [17]: 73%
inhibition [18]: Dose-dependent effect
Activity [19]: 96%
Activity [20]: 88%
Activity [21]: 68%
Activity [22]: 44%
inhibition [23]: Active
Activity [24]: 91%
Activity [25]: 75%
AUClast (Plasma): 6374 ng·h/mL
Activity [26]: 96%
Activity [27]: 87%
Activity [28]: 33%
Activity [29]: 94%
Activity [30]: 104%
Activity [31]: 71%
Activity [33]: 5%
SMILES: COc1cc(N2CCC(N3CCN(C)CC3)CC2)ccc1Nc1ncc(Cl)c(Nc2ccccc2S(=O)(=O)C(C)C)n1 [TAE-684]
inhibition (Mus musculus [7]): Active
Activity [14]: 26%
inhibition (Mus musculus [32]): Active
